Screening data deposited in PubChem BioAssay by several laboratories.
Rows were chosen to be rich in hits. Some 4% of all compounds tested hit in one or more screens of this group.
ERa coact inh – ER-alpha (human) coactivator binding inhibition | P03372 | TR-FRET ER-alpha LBD / SRC-1 peptide, estradiol-bound | inhibition, % at 25.6 µM | 1.7% of 86,000 active; in the data active = inhibition above about 50%;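 also: 0% = receptor plus peptide control and 100% = peptide only without receptor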
Smad3 FoxH1 inh – Smad3 (human) transcription factor binding inhibition; TR-FRET Smad3/Dy647-FoxH1 peptide binding, europium anti-His; inhibition, % at 25 µM; 0.29% of 88,000 active; AID 630;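 active = compounds that reduce the energy-transfer binding signal between the protein and its labelled peptide by more than half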;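 also: 0% = Smad3 plus labelled peptide maximal FRET and 100% = peptide-only background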
Target sequence (P84022 whole entry, looked up): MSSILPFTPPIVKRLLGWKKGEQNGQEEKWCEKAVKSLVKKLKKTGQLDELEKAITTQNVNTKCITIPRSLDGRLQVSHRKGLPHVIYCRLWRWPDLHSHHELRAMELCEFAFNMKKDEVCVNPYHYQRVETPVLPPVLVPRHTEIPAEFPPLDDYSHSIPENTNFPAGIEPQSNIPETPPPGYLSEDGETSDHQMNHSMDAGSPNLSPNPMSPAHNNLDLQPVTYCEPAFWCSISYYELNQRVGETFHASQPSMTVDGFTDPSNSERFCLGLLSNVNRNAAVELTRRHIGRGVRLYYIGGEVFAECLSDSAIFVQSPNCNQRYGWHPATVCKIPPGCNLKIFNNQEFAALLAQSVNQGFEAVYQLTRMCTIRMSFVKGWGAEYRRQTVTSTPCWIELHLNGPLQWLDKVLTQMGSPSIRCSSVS
FAK inh – inhibitors of human focal adhesion kinase; biochemical FAK kinase activity assay; inhibition, %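 (tested at 7 µM)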; 0.84% of 97,000 active; AID 727; in the data active = inhibition above about 19%;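 also: 0% = DMSO and 100% = reference compound high control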
ERa SRC1 pot – ER-alpha (human) coactivator binding potentiation. TR-FRET ERalpha-LBD/SRC-Cy5 coactivator binding, 2 h; 100 = basal binding, no effect. coactivator binding (% of control), % at 25.6 µM. 1.3% of 86,000 active. AID 639; in the data active = activity above about 200%;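 also: binding measured in presence of low estradiol as agonist stimulus; 0% = peptide alone without receptor and 100% = receptor with peptide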
HIV Rev-RRE inh – HIV Rev-RRE protein-RNA interaction inhibition | P05866 | Rev peptide-RRE RNA binding, FRET | inhibition, % at 8 µM | 0.79% of 97,000 active | AID 704;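 active = inhibition above the screen-wide mean plus 3 SD, cut at about 35% in these data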;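 also: 0% = median DMSO wells and 100% = median Neomycin B control wells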
Target sequence (P05866 whole entry, looked up): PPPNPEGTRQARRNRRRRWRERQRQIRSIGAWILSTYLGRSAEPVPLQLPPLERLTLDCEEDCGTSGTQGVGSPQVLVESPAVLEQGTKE
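Material: labelled RRE RNA duplex and labelled Rev peptide / Buffer or medium: HEPES pH 7.5 salt buffer with EDTA / Compound dosing: single point, 8 µM final nominal compound concentration / Benchmarks: DMSO low control, neomycin B high control / Timing: 5 min preincubation and 15 min binding, 25 °C / Technique: FRET fluorescence readout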
ERb SRC1 inh – blocks coactivator binding to human estrogen receptor beta; Q92731; TR-FRET ER-beta LBD / SRC1-Cy5 peptide binding; receptor agonist-loaded with 1 µM estradiol; inhibition, % at 25.6 µM; 1.3% of 86,000 active;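 active = compounds whose percent inhibition of the receptor-coactivator binding signal exceeds about 50% in the single-dose screen, limit read from the data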;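 also: 0% = receptor plus peptide wells without compound and 100% = peptide-only wells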
Numbers without * were called inactive; nt = no result shown; [ ] = another dose, or the depositor's remark.

SMILES	ERa coact inh	Smad3 FoxH1 inh	FAK inh	ERa SRC1 pot	HIV Rev-RRE inh	ERb SRC1 inh
Cc1cc(C(N)=O)c2cc(Br)ccc2n1	44	6	2	115	5	6
CC(C)(C)C(=O)c1sc2nc(-c3cccs3)cc(C(F)(F)F)c2c1N	nt	nt	-5	nt	79*[fluorescence artefact?]	nt
Cc1nnc2n(-c3ccc(Cl)cc3)c(=O)c3c4c(sc3n12)CN(C)CC4	-16	0	nt	107	nt	-3
Cc1cc(NC(=O)c2oc3ccccc3c2C)ccc1-n1cnnn1	65*[fluorescence artefact?]	6	0	131	10	50*[fluorescence artefact?]
O=C(Nc1cccc(Cl)c1Cl)c1ccncc1	54*[fluorescence artefact?]	-1	-2	99	5	-4
O=C(CSc1oc(-c2ccco2)nc1S(=O)(=O)c1ccccc1)NCC1CCCO1 (stereo not given)	nt	nt	2	nt	9	nt
O=S(=O)(O)c1cc(O)c2c(N=Cc3ccccc3O)cc(S(=O)(=O)O)cc2c1	nt	-2	nt	nt	nt	nt
C[C@]1(O)CC[C@H]2[C@H]3CC=C4N5CCN=C5CC[C@@]4(C)[C@@H]3CC[C@@]21C	nt	-10	nt	nt	nt	nt
O=C(NC1CCSC1=O)c1ccccc1 (stereo not given)	4	-13	-1	140	7	-6
CCn1c(=O)cc(OCC(=O)N2CCc3ccccc32)c2ccccc21	2	9	nt	212*[fluorescence artefact?]	nt	15
COc1cccc(-c2nc(-c3ccccc3)no2)c1	8	16	0	97	18	-14
CN(C)c1ccnc(Oc2ccc(C(C)(C)C)cc2)c1C#N	nt	nt	7	nt	9	nt
CCOC(=O)c1c(NS(=O)(=O)c2ccc(Br)cc2)sc2c1CCC2	61*[fluorescence artefact?]	5	5	42	17	56*
Cc1oc(C(=O)Nc2ccc(O)cc2)cc1COc1ccccc1	7	-12	-2	98	4	52*[fluorescence artefact?]
COc1cccc(-c2noc(-c3cccnc3)n2)c1	-4	-7	-3	97	2	-15
CCCN1C(=O)/C(=C/c2ccc(N3CCCC3)c(C)c2)NC1=S	nt	nt	0	nt	139*[fluorescence artefact?]	nt
Cc1onc(-c2ccccc2Cl)c1C(=O)Nc1cccc2nsnc12	-2	-2	0	263*[fluorescence artefact?]	5	-10
CC1CC(C)(C)NC(C)c2ccccc21 (stereo not given)	-9	-7	0	101	9	-9
CCOc1ccc(C2C=C(c3ccc(F)cc3)Nc3ncnn32)cc1 (stereo not given)	0	11	1	113	57*	-4
O=C(O)c1cn(-c2ccccc2)nc1-c1ccncc1	0	10	1	112	7	-2
CN1CCc2ccccc2[C@H]1Cc1ccccc1NC(=O)c1sc2ccccc2c1Cl	nt	32	nt	nt	nt	nt
Nc1ncnc2nc[nH]c12.Nc1ncnc2nc[nH]c12.[Cl][Pt]([Cl])([Cl])[Cl]	nt	71*	nt	nt	nt	nt
COCC(=O)Nc1nc2n(n1)C(c1ccc(Cl)cc1)CC(c1ccc(OC)cc1)N2 (stereo not given)	4	-13	-2	94	36*	1
CN(C)Cc1cc(O)c(O)c(CN(C)C)c1	nt	54*	nt	nt	nt	nt
OC1CCCN(Cc2ccccc2)C1 (stereo not given)	-12	2	1	103	2	-2
SMILES	ERa coact inh	Smad3 FoxH1 inh	FAK inh	ERa SRC1 pot	HIV Rev-RRE inh	ERb SRC1 inh
C[C@]12CC[C@@H]3c4ccc(O[C@@H]5O[C@H](C(=O)O)[C@@H](O)[C@H](O)[C@H]5O)cc4CC[C@H]3[C@@H]1C[C@@H](O)[C@@H]2O	-8	2	nt	429*	nt	10
O=c1c2ccccc2nc2n1CC/C2=C/N1CCN(c2cccc(C(F)(F)F)c2)CC1	70*[fluorescence artefact?]	-9	0	59	18	100*[fluorescence artefact?]
COc1ccc(C(N)CCc2ccc(C)o2)cc1 (stereo not given)	95*[fluorescence artefact?]	4	9	19	15	74*
CN1CCN(CC(=O)N2c3ccccc3Sc3cc4ccccc4cc32)CC1	nt	13	nt	nt	nt	nt
CC1(C)[C@@H]2CC[C@@]1(CC(=O)O)[C@@H](Cl)C2	nt	-6	nt	nt	nt	nt
CCOC(=O)c1[nH]c(COC(=O)CCOc2ccccc2OC)c(C(=O)OCC)c1C	nt	nt	1	nt	7	nt
CCn1c(=O)cc(OCC(=O)N2CCCCCC2)c2ccccc21	-2	15	0	92	-2	-1
COC(=O)CCSCC(=O)Nc1nnc(C)s1	0	-6	nt	132	nt	-9
NC(=O)c1oc2ccccc2c1NC(=O)c1nc2ccccc2s1	22	6	-4	493*	2	26
O=C(CCC(=O)Nc1nnc(C2CCCCC2)s1)NCc1cccs1	-1	6	6	104	0	-8
O=c1cc(CSc2nc3cc(Cl)ccc3o2)nc2sccn12	5	7	3	107	5	1
C=CCn1c(SCc2csc(C)n2)nc2sc3c(c2c1=O)CCCC3	72*[fluorescence artefact?]	19	1	100	7	6
COc1ccc(C(=O)Nc2nc3c(s2)Cc2cc(OC)ccc2-3)cc1	95*[fluorescence artefact?]	11	-1	7	1	55*
O=C(Nc1cnc2ccccn2c1=O)c1ccc(F)cc1	6	31	0	122	5	65*
COc1ccc(S(=O)(=O)Nc2ccc(O)c(Sc3ncn[nH]3)c2)cc1	9	19	0	80	4	26
O=C(CCC(=O)c1cccs1)Nc1nnc(C2CC2)s1	52*	-23	1	64	3	42
CCCS(=O)(=O)c1c(S(=O)(=O)CCC)c2cnccn2c1C(=O)c1ccc(Cl)cc1	-3	-5	0	107	11	0
O=C(CCn1c(=S)[nH]c2cc3c(cc2c1=O)OCO3)NCCN1CCCC1	12	7	nt	101	nt	12
COc1cccc(NC(=O)CSc2ncnc3c2oc2ccccc23)c1	64*[fluorescence artefact?]	-2	-212	373*[fluorescence artefact?]	7	57*[fluorescence artefact?]
C[N+](C)(C)[C@@H](C1=CCCC1=O)c1ccccc1	nt	44	nt	nt	nt	nt
C=CCn1c(SCC(=O)c2cccs2)nc2sc(C)c(C)c2c1=O	62*[fluorescence artefact?]	-1	0	163	16	24
CC(C)CNC(=S)NC1CC2CCCC(C1)N2Cc1cccs1 (stereo not given)	nt	nt	-4	nt	-4	nt
COc1ccccc1OCC(=O)c1[nH]c(C)c(C(C)=O)c1C	69*[fluorescence artefact?]	12	11	42	6	74*[fluorescence artefact?]
CN(c1ccc(C(=O)NCc2ccc3c(c2)OCO3)cc1)S(C)(=O)=O	-2	3	3	101	5	81*[fluorescence artefact?]
CCOC(=O)c1cc(CC)sc1NC(=O)c1ccc2c(c1)OCCO2	26	6	1	466*[fluorescence artefact?]	11	30
CN1CCC(N(C)C(=O)CCc2nc3ccccc3c(=O)[nH]2)CC1	-8	2	0	112	15	-6
